Type in all cases: functional
Assay [1] has as its system Staphylococcus aureus. In words: Antibacterial activity against wild type Staphylococcus aureus Smith ATCC 13709 by CLSI M07-A8 method.
The subject of assay [2] is Streptococcus pneumoniae. As to the kind of experiment: Antibacterial activity against Streptococcus pneumoniae ATCC 49619 by CLSI M07-A8 method.
Assay [3] concerns Staphylococcus aureus. As to the kind of experiment: Antibacterial activity against tetracycline-resistant Staphylococcus aureus isolate 161 harboring tet(M) gene by CLSI M07-A8 method. In outline: (§1)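 MICs were determined by CLSI broth microdilution in freshly prepared cation-adjusted Mueller Hinton broth, kept at 4 °C before use. Defibrinated horse blood was added as appropriate. Runs met QC ranges for comparator antibiotics with ATCC quality control strains.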

For assay [4], the system named is Klebsiella pneumoniae. In words: Antibacterial activity against Klebsiella pneumoniae ATCC 13883 by CLSI M07-A8 method.
The subject of assay [5] is Escherichia coli. As to the kind of experiment: Antibacterial activity against tetracycline-resistant Escherichia coli isolate 155 harboring tet(A) gene by CLSI M07-A8 method. The procedure, abridged: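 MICs were determined by CLSI broth microdilution in freshly prepared cation-adjusted Mueller Hinton broth, kept at 4 °C before use. Defibrinated horse blood was added as appropriate. The highest concentration tested was 32 μg/mL. Runs met QC ranges for comparator antibiotics with ATCC quality control strains.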

Assay [6] has as its system Streptococcus pneumoniae. As to the kind of experiment: Antibacterial activity against tetracycline-resistant Streptococcus pneumoniae isolate 160 harboring tet(M) gene by CLSI M07-A8 method. The procedure, abridged: as §1
In assay [7] the test system is Staphylococcus aureus. In words: Antibacterial activity against tetracycline-resistant Staphylococcus aureus isolate 158 harboring tet(K) gene by CLSI M07-A8 method. The procedure, abridged:
as §1

For assay [8], the system named is Escherichia coli. As to the kind of experiment: Antibacterial activity against Escherichia coli ATCC 25922 by CLSI M07-A8 method.

≈ marks a conversion by molar mass, not a printed value. Bounds are passed on as bounds.

For `CN(C)[C@@H]1C(O)=C(C(N)=O)C(=O)[C@@]2(O)C(O)=C3C(=O)c4c(O)cnc(Cl)c4C[C@H]3C[C@@H]12.Cl`, the minimum inhibitory concentration (MIC) (as a rule, the least concentration at which growth counts as inhibited) in assay [1] was 1 µg/mL; in assay [2], 1 µg/mL; in assay [3] it was 32 µg/mL; in assay [4] it was 4 µg/mL; in assay [5], over 32 µg/mL; in assay [6], 32 µg/mL. In addition, the MIC was 32 µg/mL in assay [7] and 2 µg/mL in assay [8].
With `CN(C)[C@@H]1C(O)=C(C(N)=O)C(=O)[C@@]2(O)C(O)=C3C(=O)c4c(O)cnc(F)c4C[C@H]3C[C@@H]12.Cl`, the minimum inhibitory concentration (MIC) was 0.063 µg/mL in assay [1]; 0.016 µg/mL in assay [2]; 8 µg/mL in assay [3]; 0.5 µg/mL in assay [4]; over 32 µg/mL in assay [5]; 8 µg/mL in assay [6]. Moreover, the MIC in assay [7] was determined as 8 µg/mL; in assay [8], 0.25 µg/mL.
Take `CN(C)CCNc1nc(Cl)c2c(c1O)C(=O)C1=C(O)[C@]3(O)C(=O)C(C(N)=O)=C(O)[C@@H](N(C)C)[C@@H]3C[C@@H]1C2.Cl`: the MIC came out at 2 µg/mL in assay [1]; 0.5 µg/mL in assay [2]; 4 µg/mL in assay [3]; 8 µg/mL in assay [4]; 32 µg/mL in assay [5]; 2 µg/mL in assay [6]. Also, the MIC in assay [7] was 1 µg/mL; in assay [8], 4 µg/mL.
`CN(C)[C@@H]1C(O)=C(C(N)=O)C(=O)[C@@]2(O)C(O)=C3C(=O)c4c(O)c(NCC(C)(C)CN5CCCC5)nc(Cl)c4C[C@H]3C[C@@H]12.Cl`: the MIC in assay [1] was 0.5 µg/mL; in assay [2] it was 0.031 µg/mL; in assay [3], 2 µg/mL; in assay [4], 4 µg/mL; in assay [5], 8 µg/mL; in assay [6], 0.25 µg/mL. Moreover, the MIC in assay [7] stood at 0.125 µg/mL; in assay [8] it was 2 µg/mL.
On to `CNc1nc(Cl)c2c(c1O)C(=O)C1=C(O)[C@]3(O)C(=O)C(C(N)=O)=C(O)[C@@H](N(C)C)[C@@H]3C[C@@H]1C2.Cl.Cl.Cl`, for which the minimum inhibitory concentration (MIC) in assay [1] was found to be 0.016 µg/mL; in assay [2], 0.016 µg/mL; in assay [3], 1 µg/mL; in assay [4], 0.5 µg/mL; in assay [5], 32 µg/mL; in assay [6] it was 4 µg/mL. Also, the results for the minimum inhibitory concentration (MIC) in assay [7] and in assay [8] were 2 µg/mL and 0.125 µg/mL, respectively.
As to `CC(C)Nc1nc(Cl)c2c(c1O)C(=O)C1=C(O)[C@]3(O)C(=O)C(C(N)=O)=C(O)[C@@H](N(C)C)[C@@H]3C[C@@H]1C2.Cl.Cl.Cl`, the MIC in assay [1] is 1 µg/mL; in assay [2], 2 µg/mL; in assay [3], 4 µg/mL; in assay [4], 32 µg/mL; in assay [5], over 32 µg/mL; in assay [6], 16 µg/mL. Further, the MIC in assay [7] stood at 2 µg/mL; in assay [8] it was 32 µg/mL.
Consider `CC(C)CCNc1nc(Cl)c2c(c1O)C(=O)C1=C(O)[C@]3(O)C(=O)C(C(N)=O)=C(O)[C@@H](N(C)C)[C@@H]3C[C@@H]1C2.Cl.Cl.Cl`, for which the minimal inhibitory concentration (MIC) in assay [1] was 0.25 µg/mL; in assay [2], 8 µg/mL; in assay [3] it was 2 µg/mL; in assay [4], over 32 µg/mL; in assay [5], over 32 µg/mL; in assay [6], 32 µg/mL. Moreover, the minimum inhibitory concentration (MIC) in assay [7] was 0.25 µg/mL; in assay [8], over 32 µg/mL.
As to `COCCNc1nc(Cl)c2c(c1O)C(=O)C1=C(O)[C@]3(O)C(=O)C(C(N)=O)=C(O)[C@@H](N(C)C)[C@@H]3C[C@@H]1C2.Cl.Cl.Cl`, the minimal inhibitory concentration (MIC) in assay [1] turned out to be 0.031 µg/mL; in assay [2], 0.063 µg/mL; in assay [3] it was 4 µg/mL; in assay [4], 4 µg/mL; in assay [5], 32 µg/mL; in assay [6], 4 µg/mL. The minimum inhibitory concentration (MIC) in assay [7] and in assay [8] was 1 µg/mL in each case.
Turning to `CN(C)[C@@H]1C(O)=C(C(N)=O)C(=O)[C@@]2(O)C(O)=C3C(=O)c4c(O)cncc4C[C@H]3C[C@@H]12.Cl.Cl`, the MIC in assay [1] is 1 µg/mL; in assay [2] it was 0.25 µg/mL; in assay [3], 32 µg/mL; in assay [4], 1 µg/mL; in assay [5], over 32 µg/mL; in assay [6] it was 32 µg/mL. In addition, the minimal inhibitory concentration (MIC) in assay [7] came out at 16 µg/mL; in assay [8], 0.5 µg/mL.
For the molecule `COc1ncc(O)c2c1C[C@H]1C[C@H]3[C@H](N(C)C)C(O)=C(C(N)=O)C(=O)[C@@]3(O)C(O)=C1C2=O.Cl.Cl`, the minimum inhibitory concentration (MIC) in assay [1] was 0.125 µg/mL; in assay [2], 0.063 µg/mL; in assay [3] it was 8 µg/mL; in assay [4], 1 µg/mL; in assay [5], over 32 µg/mL; in assay [6], 16 µg/mL. The figures for the MIC in assay [7] and in assay [8] were 4 µg/mL and 0.25 µg/mL, respectively.
For `CC(C)OCCNc1nc(Cl)c2c(c1O)C(=O)C1=C(O)[C@]3(O)C(=O)C(C(N)=O)=C(O)[C@@H](N(C)C)[C@@H]3C[C@@H]1C2.Cl.Cl.Cl`, the minimal inhibitory concentration (MIC) is 0.5 µg/mL in assay [1]; 0.031 µg/mL in assay [2]; 2 µg/mL in assay [3]; 16 µg/mL in assay [4]; over 32 µg/mL in assay [5]; 4 µg/mL in assay [6]. Moreover, the figures for the minimal inhibitory concentration (MIC) in assay [7] and in assay [8] were 0.25 µg/mL and 8 µg/mL, respectively.
Consider `CN(C)[C@@H]1C(O)=C(C(N)=O)C(=O)[C@@]2(O)C(O)=C3C(=O)c4c(O)cnc(-c5ccccc5)c4C[C@H]3C[C@@H]12.Cl.Cl`, for which the MIC in assay [1] was 0.063 µg/mL; in assay [2], 0.031 µg/mL; in assay [3], 32 µg/mL; in assay [4], 2 µg/mL; in assay [5], over 32 µg/mL; in assay [6], 4 µg/mL. The values for the minimum inhibitory concentration (MIC) in assay [7] and in assay [8] were 1 µg/mL and 0.5 µg/mL, respectively.
`CCNc1nc(Cl)c2c(c1O)C(=O)C1=C(O)[C@]3(O)C(=O)C(C(N)=O)=C(O)[C@@H](N(C)C)[C@@H]3C[C@@H]1C2.Cl.Cl.Cl`: the MIC in assay [1] was found to be 0.031 µg/mL; in assay [2] it was 0.031 µg/mL; in assay [3], 1 µg/mL; in assay [4], 2 µg/mL; in assay [5], 16 µg/mL; in assay [6], 4 µg/mL. Besides, the minimal inhibitory concentration (MIC) in assay [7] and in assay [8] was 0.5 µg/mL in each case.
`CC(C)CNc1nc(Cl)c2c(c1O)C(=O)C1=C(O)[C@]3(O)C(=O)C(C(N)=O)=C(O)[C@@H](N(C)C)[C@@H]3C[C@@H]1C2.Cl.Cl.Cl`: the MIC in assay [1] is 0.5 µg/mL; in assay [2] it was 1 µg/mL; in assay [3] it was 1 µg/mL; in assay [4] it was over 32 µg/mL; in assay [5], over 32 µg/mL; in assay [6] it was 8 µg/mL. Also, the minimal inhibitory concentration (MIC) in assay [7] came to 0.5 µg/mL; in assay [8], 16 µg/mL.
In the case of `Cc1ncc(O)c2c1C[C@H]1C[C@H]3[C@H](N(C)C)C(O)=C(C(N)=O)C(=O)[C@@]3(O)C(O)=C1C2=O.Cl.Cl`, the MIC in assay [1] was 1 µg/mL; in assay [2] it was 0.25 µg/mL; in assay [3], 32 µg/mL; in assay [4] it was 1 µg/mL; in assay [5], over 32 µg/mL; in assay [6] it was over 32 µg/mL. Moreover, the minimal inhibitory concentration (MIC) amounted to 0.5 µg/mL in assay [7] and 1 µg/mL in assay [8].
`CN(C)c1ccc(O)c2c1C[C@H]1C[C@H]3[C@H](N(C)C)C(O)=C(C(N)=O)C(=O)[C@@]3(O)C(O)=C1C2=O` [MINOCYCLINE]: the minimum inhibitory concentration (MIC) was 0.125 µg/mL (≈ 0.273 µM) in assay [1]; under 0.016 µg/mL in assay [2]; 16 µg/mL (≈ 35 µM) in assay [3]; 8 µg/mL (≈ 17.5 µM) in assay [5]; 8 µg/mL (≈ 17.5 µM) in assay [6]; 0.25 µg/mL (≈ 0.546 µM) in assay [7]. This molecule also displayed an MIC in assay [8] of 0.5 µg/mL (≈ 1.09 µM).

These data come from ChEMBL document CHEMBL1687901 (J Med Chem, 2011).
